Results on 23 molecules are retold here after ChEMBL document CHEMBL3877306, “Triazole Ureas Act as Diacylglycerol Lipase Inhibitors and Prevent Fasting-Induced Refeeding” (J Med Chem, 2017).

Assay [1] addresses T1, Diacylglycerol lipase-alpha (Homo sapiens, UniProt Q9Y4D2).
T1 sequence (Q9Y4D2 whole entry): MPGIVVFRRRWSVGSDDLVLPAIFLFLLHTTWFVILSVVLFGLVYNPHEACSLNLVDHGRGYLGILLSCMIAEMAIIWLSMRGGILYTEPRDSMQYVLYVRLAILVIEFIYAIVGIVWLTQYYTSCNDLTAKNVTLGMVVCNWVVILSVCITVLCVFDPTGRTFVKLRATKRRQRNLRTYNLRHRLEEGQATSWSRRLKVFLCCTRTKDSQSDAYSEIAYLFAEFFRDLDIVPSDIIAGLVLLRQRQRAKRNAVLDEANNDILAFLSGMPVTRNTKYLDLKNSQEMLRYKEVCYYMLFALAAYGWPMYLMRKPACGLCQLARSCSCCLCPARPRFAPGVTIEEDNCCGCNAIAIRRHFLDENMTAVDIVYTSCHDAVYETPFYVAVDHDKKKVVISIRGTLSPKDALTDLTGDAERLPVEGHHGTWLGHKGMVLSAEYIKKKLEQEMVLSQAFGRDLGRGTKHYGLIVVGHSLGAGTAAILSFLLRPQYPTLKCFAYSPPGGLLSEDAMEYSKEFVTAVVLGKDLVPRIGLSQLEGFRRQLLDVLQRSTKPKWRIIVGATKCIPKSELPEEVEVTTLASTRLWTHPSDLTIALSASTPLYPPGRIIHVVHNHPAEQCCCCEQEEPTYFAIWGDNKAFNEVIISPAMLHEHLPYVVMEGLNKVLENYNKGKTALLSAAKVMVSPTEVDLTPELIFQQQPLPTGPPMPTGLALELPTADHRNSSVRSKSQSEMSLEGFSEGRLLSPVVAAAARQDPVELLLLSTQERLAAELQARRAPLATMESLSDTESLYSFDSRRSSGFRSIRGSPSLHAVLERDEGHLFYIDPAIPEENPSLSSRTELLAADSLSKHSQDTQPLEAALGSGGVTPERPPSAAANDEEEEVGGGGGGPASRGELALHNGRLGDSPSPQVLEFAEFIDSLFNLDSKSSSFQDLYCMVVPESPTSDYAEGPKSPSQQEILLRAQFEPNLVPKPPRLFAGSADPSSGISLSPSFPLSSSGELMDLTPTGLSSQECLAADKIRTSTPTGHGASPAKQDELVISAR
The experiment in a line: Inhibition of full length recombinant human DAGLalpha expressed in HEK293T cell membranes using PNP butyrate as substrate by colorimetric assay. Also on record: species or system HEK-293T. The gist of the method: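 Membranes from HEK293T cells transiently transfected with human DAGLα (PEI transfection, harvested at 72 h), used at 0.05 µg/µL final protein in 50 mM HEPES pH 7.2. Activity was read colorimetrically from para-nitrophenylbutyrate hydrolysis. n = 4, mean ± SEM.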

The target in assay [2] is T2, Monoacylglycerol lipase ABHD6 (Homo sapiens, UniProt Q9BV23).
T2 sequence (Q9BV23 whole entry): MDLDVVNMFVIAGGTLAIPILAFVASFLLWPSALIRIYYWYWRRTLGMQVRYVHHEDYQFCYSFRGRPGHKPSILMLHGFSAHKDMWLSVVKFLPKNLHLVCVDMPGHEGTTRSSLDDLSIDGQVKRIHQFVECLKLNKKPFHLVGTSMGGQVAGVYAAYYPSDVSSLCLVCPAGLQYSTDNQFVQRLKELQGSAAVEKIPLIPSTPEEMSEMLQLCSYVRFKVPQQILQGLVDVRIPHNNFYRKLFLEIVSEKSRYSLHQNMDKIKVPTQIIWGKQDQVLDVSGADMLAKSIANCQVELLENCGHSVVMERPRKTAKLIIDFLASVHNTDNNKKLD
Nature of the assay: Inhibition of human ABHD6 using 2-AG as natural substrate by fluorescence based assay. The procedure, abridged:
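Coupled fluorescence assay: 2-AG hydrolysis detected via glycerol kinase, glycerol-3-phosphate oxidase and HRP (0.2 U/mL each), 0.125 mM ATP and 10 µM Amplifu Red. Conditions: 25 µM 2-AG, 0.5% acetonitrile, 5% DMSO, ABHD6 membrane protein 40 µg/mL final. n = 4.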

In assay [3] the target is T3, Diacylglycerol lipase-alpha (Mus musculus) (UniProt Q6WQJ1).
T3 sequence (whole entry): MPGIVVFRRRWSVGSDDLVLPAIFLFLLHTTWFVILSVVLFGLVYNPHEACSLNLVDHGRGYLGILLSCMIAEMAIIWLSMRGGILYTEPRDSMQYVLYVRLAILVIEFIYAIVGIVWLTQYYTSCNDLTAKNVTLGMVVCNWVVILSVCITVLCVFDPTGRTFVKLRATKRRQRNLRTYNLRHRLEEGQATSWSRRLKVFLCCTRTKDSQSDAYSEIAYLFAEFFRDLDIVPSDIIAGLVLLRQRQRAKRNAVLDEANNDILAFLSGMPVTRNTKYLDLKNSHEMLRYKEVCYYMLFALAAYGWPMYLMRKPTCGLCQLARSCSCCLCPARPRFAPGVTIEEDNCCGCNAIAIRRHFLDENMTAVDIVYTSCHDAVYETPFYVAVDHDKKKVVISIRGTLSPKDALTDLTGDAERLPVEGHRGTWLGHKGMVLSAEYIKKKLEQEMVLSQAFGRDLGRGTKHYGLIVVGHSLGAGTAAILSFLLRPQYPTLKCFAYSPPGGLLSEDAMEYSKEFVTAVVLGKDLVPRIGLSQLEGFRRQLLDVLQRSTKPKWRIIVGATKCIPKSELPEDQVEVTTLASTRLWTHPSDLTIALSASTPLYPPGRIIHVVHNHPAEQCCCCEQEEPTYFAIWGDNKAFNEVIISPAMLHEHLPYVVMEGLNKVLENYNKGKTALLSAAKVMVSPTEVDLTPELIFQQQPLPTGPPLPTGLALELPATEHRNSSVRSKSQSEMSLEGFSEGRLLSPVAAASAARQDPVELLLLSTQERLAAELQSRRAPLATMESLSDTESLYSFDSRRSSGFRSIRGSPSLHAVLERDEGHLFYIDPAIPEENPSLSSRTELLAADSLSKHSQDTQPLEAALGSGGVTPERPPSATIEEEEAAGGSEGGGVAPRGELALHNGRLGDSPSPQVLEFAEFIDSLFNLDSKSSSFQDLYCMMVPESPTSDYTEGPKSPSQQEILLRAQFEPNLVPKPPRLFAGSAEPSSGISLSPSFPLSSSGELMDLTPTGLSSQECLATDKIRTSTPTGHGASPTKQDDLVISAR
Nature of the assay: (§1) Inhibition of MB064 probe binding to DAGLalpha in mouse brain membrane proteome preincubated for 30 mins followed by MB064 probe addition measured after 20 mins by gel-based competitive activity based protein profiling assay. The assay is classed as cell membranes. The gist of the method: (§2)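 Mouse brain membrane proteome (2 mg/mL) preincubated with inhibitor or DMSO vehicle for 30 min at r.t., then labelled with MB064 at 250 nM final for 20 min at r.t. and quenched in Laemmli buffer. Fluorescent bands were quantified against vehicle set to 100%, and IC50 was taken from a variable-slope log(inhibitor) vs normalized response fit. n = 3.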

Assay [4] concerns the target T4, Diacylglycerol lipase-alpha (Mus musculus, UniProt Q6WQJ1).
T4 sequence (Q6WQJ1 whole entry): T3 sequence (whole entry)
The assay is described as §1. The assay is classed as cell membranes. The gist of the method:
as §2

Assay [5] addresses T5, Monoacylglycerol lipase ABHD6 (Mus musculus, UniProt Q8R2Y0).
T5 sequence (Q8R2Y0 whole entry): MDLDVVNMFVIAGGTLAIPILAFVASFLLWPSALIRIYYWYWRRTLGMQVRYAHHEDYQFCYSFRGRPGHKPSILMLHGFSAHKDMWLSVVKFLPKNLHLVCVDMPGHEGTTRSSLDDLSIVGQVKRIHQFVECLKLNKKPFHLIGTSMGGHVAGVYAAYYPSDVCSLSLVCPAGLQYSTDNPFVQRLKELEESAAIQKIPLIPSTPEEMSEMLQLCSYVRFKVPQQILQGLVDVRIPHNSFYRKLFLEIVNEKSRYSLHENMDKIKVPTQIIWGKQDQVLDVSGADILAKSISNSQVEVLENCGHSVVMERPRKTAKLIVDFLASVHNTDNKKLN
Nature of the assay: Inhibition of MB064 probe binding to ABHD6 in mouse brain membrane proteome preincubated for 30 mins followed by MB064 probe addition measured after 20 mins by gel-based competitive activity based protein profiling assay. The assay is classed as cell membranes. The gist of the method:
as §2

The species entered for another assay is Mus musculus. The experiment in a line: Selectivity ratio of IC50 for ABHD6 in mouse brain membrane proteome to IC50 for DAGLalpha in mouse brain membrane proteome. The format is cell membranes. The procedure, abridged:
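Ratio of DAGLα and ABHD6 […] values, both from competitive gel ABPP in mouse brain membrane proteome. Inhibitor was preincubated 30 min at r.t., then MB064 (250 nM final) was added for 20 min. Band intensities were normalized to vehicle and fitted with a variable-slope curve. n = 3.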

Where only a bound is given, the exact number is not on record here.

Turning to `COc1ccc(CC2CCCCN2C(=O)n2ncc(C(O)(c3ccc(F)cc3)c3ccc(F)cc3)n2)cc1` (stereo not given), the values for the IC50 in assay [1] and in assay [2] were 5.01 nM and 251 nM, respectively.

With `COC(c1ccc(F)cc1)(c1ccc(F)cc1)c1cnn(C(=O)N2CCCCC2Cc2ccccc2)n1` (stereo not given), the IC50 in assay [1] was 12.6 nM; in assay [2] it was above 10000 nM.

`CC(C)(O)c1cnn(C(=O)N2CCCCC2Cc2ccccc2)n1` (stereo not given): the IC50 is 5010 nM in assay [1] and above 10000 nM in assay [2].

`O=C(N1C[C@@H](OCC2CC2)CC[C@@H]1Cc1ccccc1)n1ncc(C(O)(c2ccc(F)cc2)c2ccc(F)cc2)n1`: the IC50 in assay [1] was 20 nM; in assay [2] it was 2510 nM; in assay [4], 79.4 nM; in assay [5] it was above 10000 nM. Further, in assay [3], the inhibition result is “Dose-dependent effect”. The Ratio IC50 in the assay listed under Mus musculus is 145.

For the molecule `CO[C@@H]1CC[C@H](Cc2ccccc2)N(C(=O)n2ncc(C(O)(c3ccc(F)cc3)c3ccc(F)cc3)n2)C1`, the IC50 in assay [1] is 0.794 nM; in assay [2], 50.1 nM; in assay [4], 2 nM; in assay [5], 50.1 nM. The inhibition entry in assay [3] is “Dose-dependent effect”. Besides, in the assay listed under Mus musculus, the Ratio IC50 was determined as 25.

For the molecule `O=C(N1CCCCC1COc1ccccc1)n1ncc(C(O)(c2ccc(F)cc2)c2ccc(F)cc2)n1` (stereo not given), the IC50 was 5.01 nM in assay [1] and 200 nM in assay [2].

Turning to `O=C(N1C[C@H](O)C=C[C@@H]1Cc1ccccc1)n1ncc(C(O)(c2ccc(F)cc2)c2ccc(F)cc2)n1`, the IC50 in assay [1] is 12.6 nM; in assay [2], 39.8 nM.

Turning to `O=C(N1CCCCC1COc1ccc(F)cc1)n1ncc(C(O)(c2ccccc2)c2ccccc2)n1` (stereo not given), the IC50 in assay [1] was 6.31 nM; in assay [2], 251 nM.

With `O=C(N1CCCCC1COc1ccc(F)cc1)n1ncc(C(O)(c2ccc(F)cc2)c2ccc(F)cc2)n1` (stereo not given), the IC50 was 5.01 nM in assay [1] and 200 nM in assay [2].

Take `COc1cccc(CC2CCCCN2C(=O)n2ncc(C(O)(c3ccc(F)cc3)c3ccc(F)cc3)n2)c1` (stereo not given): the IC50 in assay [1] was 3.16 nM; in assay [2] it was 158 nM.

Regarding `O=C(N1C[C@H](OCC2CC2)CC[C@@H]1Cc1ccccc1)n1ncc(C(O)(c2ccc(F)cc2)c2ccc(F)cc2)n1`, the IC50 in assay [1] is 0.631 nM; in assay [2], 39.8 nM; in assay [4], 2 nM; in assay [5], 316 nM. Also, the inhibition result in assay [3] is “Dose-dependent effect”. Besides, the Ratio IC50 in the assay listed under Mus musculus amounted to 160.

For `O=C(N1CCCCC1Cc1ccccc1)n1ncc(C(O)(c2ccc(F)cc2)c2ccc(F)cc2)n1` (stereo not given), the results for the IC50 in assay [1] and in assay [2] were 1 nM and 25.1 nM, respectively.

With `O=C(N1CCCCC1Cc1ccccc1)n1ncc(C2(O)CCCCC2)n1` (stereo not given), the IC50 is 1580 nM in assay [1] and 3160 nM in assay [2].

As for `O=C(N1CCCC[C@@H]1Cc1ccccc1)n1ncc(C(O)(c2ccc(F)cc2)c2ccc(F)cc2)n1`, the IC50 in assay [1] was 0.794 nM.

Take `O=C(N1C[C@@H](O)C=C[C@@H]1Cc1ccccc1)n1ncc(C(O)(c2ccc(F)cc2)c2ccc(F)cc2)n1`: the IC50 was 20 nM in assay [1] and 251 nM in assay [2].

For the molecule `CC(O)(c1ccccc1)c1cnn(C(=O)N2CCCCC2Cc2ccccc2)n1` (stereo not given), the IC50 in assay [1] is 398 nM; in assay [2] it was 3160 nM.

For the molecule `O=C(N1CCCCC1Cc1ccccc1)n1ncc(C(O)(c2ccccn2)c2ccccn2)n1` (stereo not given), the IC50 in assay [1] is 158 nM; in assay [2], 3160 nM.

Consider `O=C(N1CCCCC1COc1ccccc1)n1ncc(C(O)(c2ccccc2)c2ccccc2)n1` (stereo not given), for which the values for the half-maximal inhibitory concentration (IC50) in assay [1] and in assay [2] were 7.94 nM and 158 nM, respectively.

For `O=C(N1C[C@@H](O)CC[C@@H]1Cc1ccccc1)n1ncc(C(O)(c2ccc(F)cc2)c2ccc(F)cc2)n1`, the IC50 in assay [1] was 6310 nM; in assay [2], 200 nM.

`O=C(N1C[C@H](O)CC[C@@H]1Cc1ccccc1)n1ncc(C(O)(c2ccc(F)cc2)c2ccc(F)cc2)n1`: the figures for the IC50 in assay [1] and in assay [2] were 20 nM and 158 nM, respectively.

Turning to `CCC1CCCCN1C(=O)n1ncc(-c2ccc(-c3ccccc3)cc2)n1` (stereo not given), the IC50 in assay [1] is 3980 nM.

Consider `O=C(N1CCCCC1Cc1ccccc1)n1ncc(C(O)(C2CCCCC2)C2CCCCC2)n1` (stereo not given), for which the 50% inhibitory concentration (IC50) was 100 nM in assay [1] and 7940 nM in assay [2].

As to `CO[C@H]1CC[C@H](Cc2ccccc2)N(C(=O)n2ncc(C(O)(c3ccc(F)cc3)c3ccc(F)cc3)n2)C1`, the IC50 in assay [1] is 7.94 nM; in assay [2], 126 nM; in assay [4], 79.4 nM; in assay [5], 398 nM. The inhibition entry in assay [3] was “Dose-dependent effect”. In the assay listed under Mus musculus, the Ratio IC50 was 5.

What is called IC50 is the concentration at which inhibition is half-maximal.
